A selection: hits, their analogues and other compounds. The true share with any hit is near 1.5%.
HNF4A DNA FP: change in binding of human HNF4 alpha to DNA; P41235; HNF4a-FITC DNA binding, fluorescence polarization, 1 h; activity change, % at 10 µM; 0.3% of 360,000 active; in the data active means activity change above about 30%, passing the limit was not always enough
Bfl-1 A1 inh: inhibitors of the anti-apoptotic protein A1, read as caspase activation | 0.066% of 330,000 active | AID 2462 | caspase activation, % (concentration not given with the values) | MEF A1-2A-BIM cells, Caspase-Glo 3/7 luminescence, 3 h; percent of clofoctol response, vehicle zero;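 active means over half of replicate activation scores above 10%, or exactly half above 10 with the replicate mean above 10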
LANA-H2B inh: blocks KSHV LANA binding to histone H2A/H2B; Q9QR71; cell-free LANA-H2A/H2B peptide, fluorescence polarization; inhibition, % (no concentration beside the values); 0.6% of 320,000 active; AID 2629; in the data active means inhibition mostly above about 10%, no sharp cut-off; inactive means mostly below about 6.7%
CSN deneddyl inh: CSN deneddylation inhibition; AID 651999; Purified CSN, SCF-Nedd8-OG deneddylation, fluorescence polarization; 0.38% of 360,000 active; inhibition, % at 12.5 µM;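 active means pattern-corrected inhibition above about 35%, with an unprinted fluorescence ratio check between 0.5 and 1.5, limit read from the data, passing the limit was not always enough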
Target sequence (Q92905 whole entry, looked up, one chain of several): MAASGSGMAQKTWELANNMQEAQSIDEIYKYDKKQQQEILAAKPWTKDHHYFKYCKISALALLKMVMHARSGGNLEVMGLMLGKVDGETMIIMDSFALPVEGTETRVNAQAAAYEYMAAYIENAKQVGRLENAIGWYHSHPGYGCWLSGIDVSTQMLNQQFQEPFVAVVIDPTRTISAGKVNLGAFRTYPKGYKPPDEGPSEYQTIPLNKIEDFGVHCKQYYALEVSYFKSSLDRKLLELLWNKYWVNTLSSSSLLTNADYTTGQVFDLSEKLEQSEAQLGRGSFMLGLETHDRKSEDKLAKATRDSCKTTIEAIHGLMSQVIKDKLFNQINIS
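Assay system: Purified human Csn5 enzyme expressed in HEK293T cells | Amount: Enzyme 0.24 nM | Measured by: Fluorescence polarization readout | Medium: Tris/NaCl/DTT buffer, pH 7.5 | Compound dosing: One concentration, 12.5 µM, 0.25% DMSO | Times: 90 min incubation of compound, enzyme and substrate at room temperature | Control set: no-enzyme wells high, enzyme-with-substrate wells low | Read-out: % inhibition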
EBNA-1 inh: blocks EBNA-1 binding to DNA. EBNA-1 DNA binding, fluorescence polarization. 0.34% of 300,000 active. inhibition, % at 14.8 µM; in the data active means inhibition above about 28%
ZTA DNA inh: blocks Epstein-Barr virus ZTA, an EBNA-1 counter-screen; P03206; ZTA-DNA binding, fluorescence polarization; inhibition, % at 11 µM; 0.15% of 320,000 active; in the data active means inhibition above about 33%
Target sequence (P03206 whole entry, looked up): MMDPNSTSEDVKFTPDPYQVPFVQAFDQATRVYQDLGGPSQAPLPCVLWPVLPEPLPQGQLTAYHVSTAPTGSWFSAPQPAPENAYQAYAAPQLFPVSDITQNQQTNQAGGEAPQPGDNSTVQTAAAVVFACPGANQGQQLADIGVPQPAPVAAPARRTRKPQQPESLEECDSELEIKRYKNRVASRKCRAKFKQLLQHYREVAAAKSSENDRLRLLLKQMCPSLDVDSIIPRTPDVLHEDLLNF
Large screens that a line does not name were inactive.

Oc1ccc(Cl)cc1N=Cc1sc2ccccc2c1Cl	none
COCCN1C(=O)CS/C1=C(/C#N)C(=O)NCc1ccco1	none
CC(NC(=O)C1CCN(C(=O)c2ccc(F)cc2)CC1)c1ccc(-n2ccnc2)cc1 (stereo not drawn)	none (no result: EBNA-1 inh)
COc1ccc2c(c1)CCC1C2=NN(/C(C)=C/C(C)=O)C1c1cccc(F)c1 (stereo not drawn)	HNF4A DNA FP 76
COc1cc(-c2cc(=O)c3ccc(O)cc3o2)cc(OC)c1OC	none (no result: Bfl-1 A1 inh, LANA-H2B inh, EBNA-1 inh, ZTA DNA inh)
CCNC(=O)C1CCCc2c1[nH]c1ccc(Cl)cc21 (stereo not drawn)	none
Oc1ccc(Cl)cc1CNc1cnc2ccccc2c1	none
COc1cc(C(O)c2nc(-c3cccc(C#N)c3)cs2)ccc1F (stereo not drawn)	none (no result: Bfl-1 A1 inh, LANA-H2B inh, EBNA-1 inh, ZTA DNA inh)
CCC(C)NC(=O)c1ccccc1NC(=O)Nc1ccccc1 (stereo not drawn)	LANA-H2B inh 16
CCc1ccc(OCC(=O)N2CCN(c3ccccn3)CC2)c(Br)c1	none
CCOC(=O)c1ccc(CNC(=O)CSc2nnc(-c3ccncc3)o2)cc1	none
Cc1cccc(C)c1-n1cccc1/C=C1/C(=N)N2C(=NC1=O)SN=C2S(C)(=O)=O	none
CC(C)OC(=O)CC(=O)c1sc2nc3c(cc2c1N)CN(C)CC3	LANA-H2B inh 74.3 (no result: HNF4A DNA FP, CSN deneddyl inh)
CN(CC(O)Cn1c2ccccc2c2ccccc21)S(C)(=O)=O (stereo not drawn)	none
CC(C)n1ncc2c(C(=O)NCCc3ccc(S(N)(=O)=O)cc3)cc(C3CC3)nc21	none (no result: Bfl-1 A1 inh, LANA-H2B inh, EBNA-1 inh, ZTA DNA inh)
O=C(CN1C(=O)NC2(CCCC2)C1=O)Nc1ccccc1F	LANA-H2B inh 27.2
CCC(C)[C@H]1CNC(=S)N1CCC12CC3CC(CC(C3)C1)C2 (stereo partly drawn)	LANA-H2B inh 16
CCN1/C(=C/C=C/C=C/c2sc3ccccc3[n+]2CC)Sc2ccccc21	none (no result: HNF4A DNA FP, CSN deneddyl inh, EBNA-1 inh, ZTA DNA inh)
Cc1cc(O)c(C=O)c2c1C(=O)Oc1c(CO)c(O)c3c(c1O2)C(O)OC3=O (stereo not drawn)	ZTA DNA inh 97
COc1cccc(C2C(C(=O)c3sc(C)nc3C)=C(O)C(=O)N2CCN2CCOCC2)c1OC (stereo not drawn)	none
CS(=O)(=O)Nc1cccc(C2=NN(S(C)(=O)=O)C(c3ccccc3)C2)c1 (stereo not drawn)	none
CC(=O)c1sc(NC(=O)CN2C(=O)NC3(CCCC3)C2=O)nc1-c1ccccc1	LANA-H2B inh 18.2
CN(CC(=O)Nc1cccc(F)c1)C(=O)CSc1ccccc1F	none
COc1ccc(-n2c(C)ccc2-c2ccccc2)cn1	LANA-H2B inh 79
CC(C)Cn1c(N)c(C(=O)COC(=O)c2cc(S(=O)(=O)N3CCOCC3)ccc2Br)c(=O)n(C)c1=O	none (no result: EBNA-1 inh, ZTA DNA inh)
O=C(N/N=C/C=C/c1ccccc1)c1cc2c(ccc3ccccc32)o1	CSN deneddyl inh 42
O=C(COc1ccc2c(-c3ccccc3)cc(=O)oc2c1)N1C[C@H]2C[C@@H](C1)c1cccc(=O)n1C2	none (no result: Bfl-1 A1 inh, LANA-H2B inh, EBNA-1 inh, ZTA DNA inh)
CCN(CC)c1ccc2c(c1)CCCN2	LANA-H2B inh 20 (no result: HNF4A DNA FP, CSN deneddyl inh)
CC1CCCC(=NNC(=O)C2COc3ccccc3O2)C1 (stereo not drawn)	none (no result: EBNA-1 inh, ZTA DNA inh)
COc1ccc(C(=O)N2C=Cc3ccccc3C2C(N)=O)cc1 (stereo not drawn)	none (no result: Bfl-1 A1 inh, LANA-H2B inh, EBNA-1 inh, ZTA DNA inh)
COCCCNCCOc1ccc(C(C)(C)c2ccccc2)cc1	none
CCN1/C(=C/C=C2/SC(=Nc3cccc4ncccc34)N(C)C2=O)Sc2ccccc21	CSN deneddyl inh 49.7 (no result: Bfl-1 A1 inh, LANA-H2B inh, EBNA-1 inh, ZTA DNA inh)
COc1ccc(OC)c(N(CC(=O)NCCc2ccc(OC)c(OC)c2)S(=O)(=O)c2ccccc2)c1	none
COc1cc(NC(=O)c2ccc(C)cc2C)ccc1NC(=O)c1cc2ccccc2o1	Bfl-1 A1 inh 15.3
CCOC(=O)c1ccc(NC(=O)CCc2nnc3ccc(N4CCCC4)nn23)cc1	none
Cc1cc(NC(=O)CSc2n[nH]c(N)n2)no1	LANA-H2B inh active
c1ccc2c(c1)CCCN2Cc1nnc2n1CCCCC2	LANA-H2B inh 59
CCOC(=O)c1c(NC(=O)CSc2nnc(-c3ccccc3)n2CC)sc(C(C)=O)c1C	LANA-H2B inh 23
COc1ccc(OC)c(NC(=O)C(CC(=O)O)NCc2ccco2)c1 (stereo not drawn)	none
CCOC(=O)c1c(NC(=O)c2cc(-c3ccc(O)cc3)on2)sc(C(C)=O)c1C	HNF4A DNA FP 154
O=C(/C=C/c1ccco1)Nc1ccc(-c2nc3ccccc3[nH]2)cc1	HNF4A DNA FP 65.6
Cc1ccc(S(=O)(=O)N(C)C)cc1NC(=O)COC(=O)c1sc2cc(Cl)ccc2c1Cl	none
CCN1/C(=C/C=C/C=C/C=C/c2sc3ccccc3[n+]2CC)Sc2ccccc21	HNF4A DNA FP 59.5, EBNA-1 inh 42.4, ZTA DNA inh 60.0
CCOCCCNC(=O)c1ccc(Cn2c(=S)[nH]c3c([nH]c4ccc(OC)cc43)c2=O)cc1	none
Cc1ccsc1/C=C(\C(=O)c1ccc(OC(C)C)cc1)c1nc2ccccc2o1	LANA-H2B inh 11
Cc1nc2ccc(NC(=O)[C@@H](NC(=O)c3c(F)cccc3F)C(C)C)cc2s1	LANA-H2B inh active (no result: EBNA-1 inh)
O=C(N/N=C/c1ccccc1F)c1cc2c(ccc3ccccc32)o1	HNF4A DNA FP 39
N#Cc1c(C(F)(F)F)cc(-c2ccccc2)nc1SCc1nc(N)nc(N2CCOCC2)n1	CSN deneddyl inh 60.5
CCOc1cccc(-c2c(C(=O)N/N=C/c3ccco3)nnn2-c2nonc2N)c1	none
C=CCNC(=O)c1sc(=S)n(-c2ccc(C(=O)OCC)cc2)c1N	LANA-H2B inh 39.5
Cc1nn(C)c(C(=O)Nc2ccc(S(=O)(=O)NC34CC5CC(CC(C5)C3)C4)cc2)c1Br	LANA-H2B inh 57
COc1ccc(-c2nn(CCC#N)cc2C(=O)Nc2cccc(C(=O)O)c2)cc1[N+](=O)[O-]	LANA-H2B inh 15
CC(=O)Nc1ccc(NC(=O)C(=O)NCC(c2ccco2)N2CCc3ccccc32)cc1 (stereo not drawn)	Bfl-1 A1 inh 32.2
COC(=O)[C@]1(C)N[C@H](CN(C)C(=O)Nc2ccc(C)cc2)[C@@H]2C(=O)N(C)C(=O)[C@@H]21	LANA-H2B inh 159.9 (no result: EBNA-1 inh, ZTA DNA inh)
CCNC(=S)N1CCNC(=O)C1CC(=O)OC (stereo not drawn)	CSN deneddyl inh 80.7
COc1cccc(Cl)c1NC(=O)N1CCN(c2cc(C)nc3ccccc23)CC1	none
CC(=O)c1sc(N/N=C\c2c(O)ccc3ccccc23)nc1C	HNF4A DNA FP 83
O=C(O)CN1C(=O)/C(=C\c2ccccc2OCc2ccccc2)SC1=S	none (no result: Bfl-1 A1 inh, LANA-H2B inh, EBNA-1 inh, ZTA DNA inh)
CN1CCc2ccc(NC(=O)c3ccc(C(F)(F)F)cc3)cc2C1	none
CCOC(=O)CN1C(=O)S/C(=C/c2ccc3c(c2)n(C)c(=O)n3C)C1=O	none
CCOC(=O)c1c(NC(=O)CSc2cccc[n+]2[O-])sc(C(=O)Nc2ccccc2)c1C	CSN deneddyl inh 105
